Experiments:
[1] = Antiplatelet activity in rabbit platelet rich plasma assessed as inhibition rate of ADP-induced platelet aggregation at 200 uM after 5 mins by aggregometry; format: functional; conditions: Oryctolagus cuniculus
Summary of the method: (§1)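 Rabbit platelet-rich plasma obtained by centrifuging blood at 1000 rpm for 5 min. Platelet-poor plasma (3000 rpm, 15 min) served as the reference. Platelets were adjusted to 3×10¹¹/L. PRP was mixed with compound at final levels 400, 200, 100 or 50 and incubated at 37 °C for 5 min before aggregation was read. IC50 was derived by linear regression.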

[2] = Antiplatelet activity in rabbit platelet rich plasma assessed as inhibition rate of ADP-induced platelet aggregation at 100 uM after 5 mins by aggregometry; format: functional; conditions: Oryctolagus cuniculus; summary of the method: as §1
[3] = Antiplatelet activity in rabbit platelet rich plasma assessed as inhibition rate of ADP-induced platelet aggregation at 50 uM after 5 mins by aggregometry; format: functional; conditions: Oryctolagus cuniculus; summary of the method: as §1
[4] = Antiplatelet activity in rabbit platelet rich plasma assessed as inhibition of ADP-induced platelet aggregation after 5 mins by aggregometry; format: functional; conditions: Oryctolagus cuniculus; summary of the method: as §1
ECV-304 [5] = assay: Protection against H2O2-induced toxicity in human ECV304 cells assessed as proliferation rate at 100 uM pretreated for 24 hrs before H2O2 challenge measured after 12 hrs by MTT assay; format: functional; conditions: read-out: Activity
Summary of the method: (§2)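 ECV-304 cells were seeded at 6×10³/well and grown to confluence. Cells were pretreated 24 h with compound in DMSO (final ≤0.05%), then given H2O2 (150) for 12 h at 37 °C, 5% CO2. MTT (5 mg/mL) was added for 4 h, formazan dissolved in DMSO, and A570 read. Proliferation rate = [OD(compd)−OD(H2O2)]/[OD(control)−OD(H2O2)]×100%. EC50 was calculated from proliferation rates by formula.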

ECV-304 [6] = assay: Protection against H2O2-induced toxicity in human ECV304 cells assessed as proliferation rate at 50 uM pretreated for 24 hrs before H2O2 challenge measured after 12 hrs by MTT assay; format: functional; conditions: read-out: Activity; summary of the method: as §2
ECV-304 [7] = assay: Protection against H2O2-induced toxicity in human ECV304 cells assessed as proliferation rate at 25 uM pretreated for 24 hrs before H2O2 challenge measured after 12 hrs by MTT assay; format: functional; conditions: read-out: Activity; summary of the method: as §2
ECV-304 [8] = assay: Protection against H2O2-induced toxicity in human ECV304 cells assessed as proliferation rate at 12.5 uM pretreated for 24 hrs before H2O2 challenge measured after 12 hrs by MTT assay; format: functional; conditions: read-out: Activity; summary of the method: as §2
ECV-304 [9] = assay: Protection against H2O2-induced toxicity in human ECV304 cells assessed as proliferation rate pretreated for 24 hrs before H2O2 challenge measured after 12 hrs by MTT assay; format: functional, cell-based; summary of the method: as §2
[10] = Antiplatelet activity in rabbit platelet rich plasma assessed as inhibition rate of ADP-induced platelet aggregation at 400 uM after 5 mins by aggregometry; format: functional; conditions: Oryctolagus cuniculus; summary of the method: as §1
ECV-304 [11] = assay: Ratio of Ligustrazine EC50 to compound EC50 for protection against H2O2-induced toxicity in human ECV304 cells pretreated for 24 hrs before H2O2 challenge measured after 12 hrs by MTT assay

CCOC(=O)/C=C/c1ccc(OCc2nc(C)c(C)nc2C)c(OC)c1 showed an inhibition at 200 µM [1] of 40.2%, an inhibition at 100 µM [2] of 36.9% and an inhibition at 50 µM [3] of 26.2%. The IC50 [4] was 449 µM, the growth at 100 µM (ECV-304 [5]) was 70.2% and the growth at 50 µM (ECV-304 [6]) was 50.9%. The growth at 25 µM (ECV-304 [7]) was 43.5%, the growth at 12.5 µM (ECV-304 [8]) was 29.5% and the EC50 (ECV-304 [9]) was 109 µM. It also gave an inhibition at 400 µM [10] of 49.5%.
With Cc1nc(C)c(COc2c(Br)cc(Br)cc2/C=C/C(=O)O)nc1C the inhibition at 200 µM [1] was 33.1%, the inhibition at 100 µM [2] was 20% and the inhibition at 50 µM [3] was 18.1%. The IC50 [4] was 1310 µM, the growth at 100 µM (ECV-304 [5]) was -24.8% and the growth at 50 µM (ECV-304 [6]) was 48.5%. It also gave a growth at 25 µM (ECV-304 [7]) of 4.21%, a growth at 12.5 µM (ECV-304 [8]) of -22.3% and an EC50 (ECV-304 [9]) of 155 µM. The inhibition at 400 µM [10] was 37.4%.
In the case of Cc1nc(C)c(COc2ccc(Cl)cc2/C=C/C(=O)O)nc1C, the inhibition at 200 µM [1] is reported as 45.6%, the inhibition at 100 µM [2] is reported as 38.4% and the inhibition at 50 µM [3] is reported as 24.7%. It also gave an IC50 [4] of 1050 µM, a growth at 50 µM (ECV-304 [6]) of -153% and a growth at 25 µM (ECV-304 [7]) of -44%. The growth at 12.5 µM (ECV-304 [8]) was -98.3%, the EC50 (ECV-304 [9]) was 9300 µM and the inhibition at 400 µM [10] was 67%.
For Cc1nc(C)c(COc2cccc(/C=C/C(=O)O)c2)nc1C, the inhibition at 200 µM [1] was 57.2%, the inhibition at 100 µM [2] was 46.6% and the inhibition at 50 µM [3] was 30%. The IC50 [4] was 161 µM, the growth at 100 µM (ECV-304 [5]) was 175% and the growth at 50 µM (ECV-304 [6]) was 473%. For the same molecule, the growth at 25 µM (ECV-304 [7]) was 378%, the growth at 12.5 µM (ECV-304 [8]) was 306% and the EC50 (ECV-304 [9]) was 20 µM. The inhibition at 400 µM [10] was 60.8% and the “EC50 ratio (TMP/compound)” value (ECV-304 [11]) was 30.
Work on O=C(O)/C=C/c1ccc(Cn2ccnc2)cc1 [OZAGREL] yielded an inhibition at 200 µM [1] of 45.4%, an inhibition at 100 µM [2] of 27.3% and an inhibition at 50 µM [3] of 23.3%. The IC50 [4] was 360 µM and the inhibition at 400 µM [10] was 55.3%.
In the case of Cc1nc(C)c(C)nc1C [LIGUSTRAZINE], the growth at 100 µM (ECV-304 [5]) is reported as 42.8%, the growth at 50 µM (ECV-304 [6]) is reported as 22.1% and the growth at 25 µM (ECV-304 [7]) is reported as 12.7%. The growth at 12.5 µM (ECV-304 [8]) was 10.4% and the EC50 (ECV-304 [9]) was 600 µM.
Work on Cc1nc(C)c(COc2c(Br)cc(/C=C/C(=O)O)cc2Br)nc1C yielded an inhibition at 200 µM [1] of 38.6%, an inhibition at 100 µM [2] of 62.8% and an inhibition at 50 µM [3] of 5.3%. It also gave an IC50 [4] of 1290 µM, a growth at 100 µM (ECV-304 [5]) of -85.8% and a growth at 50 µM (ECV-304 [6]) of -113%. The growth at 25 µM (ECV-304 [7]) was -104%, the growth at 12.5 µM (ECV-304 [8]) was -83.8% and the EC50 (ECV-304 [9]) was 3280 µM. The inhibition at 400 µM [10] was 55.4%.
For CCOC(=O)/C=C/c1cc(Br)cc(Br)c1OCc1nc(C)c(C)nc1C, the inhibition at 200 µM [1] was 15.8%, the inhibition at 100 µM [2] was 13.5% and the inhibition at 50 µM [3] was 9.8%. For the same molecule, the IC50 [4] was greater than 2000 µM, the growth at 50 µM (ECV-304 [6]) was 73.9% and the growth at 25 µM (ECV-304 [7]) was -6.88%. For the same molecule, the growth at 12.5 µM (ECV-304 [8]) was -25.7%, the EC50 (ECV-304 [9]) was 1590 µM and the inhibition at 400 µM [10] was 16.1%.
For COc1cc(/C=C/C(=O)O)cc(OC)c1OCc1nc(C)c(C)nc1C, the inhibition at 200 µM [1] was 47.3%, the inhibition at 100 µM [2] was 41% and the inhibition at 50 µM [3] was 33%. It also gave an IC50 [4] of 182 µM, a growth at 100 µM (ECV-304 [5]) of -132% and a growth at 50 µM (ECV-304 [6]) of -95.9%. The growth at 25 µM (ECV-304 [7]) was -33.8%, the growth at 12.5 µM (ECV-304 [8]) was -74.6% and the EC50 (ECV-304 [9]) was 3530 µM. For the same molecule, the inhibition at 400 µM [10] was 64.3%.
Molecule Cc1nc(C)c(COc2ccc(/C=C/C(=O)O)cc2O)nc1C has an inhibition at 200 µM [1] of 60%, an inhibition at 100 µM [2] of 11.8% and an inhibition at 50 µM [3] of 3.46%. The IC50 [4] was 176 µM, the growth at 100 µM (ECV-304 [5]) was 170% and the growth at 50 µM (ECV-304 [6]) was 157%. The growth at 25 µM (ECV-304 [7]) was 131%, the growth at 12.5 µM (ECV-304 [8]) was 15.3% and the EC50 (ECV-304 [9]) was 46 µM. For the same molecule, the inhibition at 400 µM [10] was 87%.
Work on CCOC(=O)/C=C/c1ccc(OCc2nc(C)c(C)nc2C)cc1 yielded an inhibition at 200 µM [1] of 15.5%, an inhibition at 100 µM [2] of 11.9% and an inhibition at 50 µM [3] of 9.8%. The IC50 [4] was greater than 2000 µM, the growth at 100 µM (ECV-304 [5]) was -7.56% and the growth at 50 µM (ECV-304 [6]) was -6.36%. The growth at 25 µM (ECV-304 [7]) was -10.8%, the growth at 12.5 µM (ECV-304 [8]) was -1.79% and the EC50 (ECV-304 [9]) was 206 µM. It also gave an inhibition at 400 µM [10] of 22.7%.

— ChEMBL document CHEMBL1909548, “Ligustrazine derivatives. Part 5: design, synthesis and biological evaluation of novel ligustrazinyloxy-cinnamic acid derivatives as potent cardiovascular agents” (Eur J Med Chem, 2011)
